Measured values as given in ChEMBL document CHEMBL1932971, “Synthesis of uriedo and thiouriedo derivatives of peptide conjugated heterocycles - A new class of promising antimicrobials” (2012).
≈ marks a conversion by molar mass, not a printed value. Numbered stars: 1 amine (or outer) side, 2 acyl side, 3 side chain; on linkers, the order of the positions; unused ones are H or OH. Peptide text beside a SMILES is read from it. * marks the point of attachment. Piperazinyl(4-(2,3-Cl2Ph)) = Clc1cccc(N2CCN(*)CC2)c1Cl; Thiocarbamoyl(N-4-ClPh) = S=C(Nc1ccc(Cl)cc1)*; Thiocarbamoyl(4-MeOPh) = COc1ccc(NC(=S)*)cc1; NH(4-Cl-phenyl) = Clc1ccc(N*)cc1; X1 = Fc1ccc2c(C3CCN(*)CC3)noc2c1; NH(2-F-phenyl) = Fc1ccccc1N*; CO = O=C([*:1])[*:2]

What was measured:
Assay type in all cases: functional
[1] = tested on: Escherichia coli; test: Antibacterial activity against Escherichia coli at 30 ug/ml after 24 hrs by agar well diffusion method; details: read-out: DIZ
How it was run: (§1)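 Agar well diffusion. Inocula were grown in nutrient broth at 37 °C for 24 h, then subcultured in nutrient broth at room temperature. Compounds were made as a 1 mg/mL DMSO stock and diluted to 30 µg/mL final. Nutrient agar plates were spread-inoculated and 6 mm wells each got 0.1 mL. Controls were amoxicillin (reference) and DMSO (negative). Incubation was 24 h at 37 °C. Inhibition zone was measured in mm as the mean of three determinations.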

[2] = tested on: Xanthomonas oryzae; test: Antibacterial activity against Xanthomonas oryzae at 30 ug/ml after 24 hrs by agar well diffusion method; details: read-out: DIZ
[3] = tested on: Klebsiella pneumoniae; test: Antibacterial activity against Klebsiella pneumoniae at 30 ug/ml after 24 hrs by agar well diffusion method; details: read-out: DIZ; how it was run: as §1
[4] = tested on: Staphylococcus aureus; test: Antibacterial activity against coagulase-positive Staphylococcus aureus at 30 ug/ml after 24 hrs by agar well diffusion method; details: read-out: DIZ; how it was run: as §1
[5] = tested on: Escherichia coli; test: Antibacterial activity against Escherichia coli after 24 hrs by microdilution method
[6] = tested on: Xanthomonas oryzae; test: Antibacterial activity against Xanthomonas oryzae after 24 hrs by microdilution method
[7] = tested on: Klebsiella pneumoniae; test: Antibacterial activity against Klebsiella pneumoniae after 24 hrs by microdilution method
[8] = tested on: Staphylococcus aureus; test: Antibacterial activity against coagulase-positive Staphylococcus aureus after 24 hrs by microdilution method
[9] = tested on: Aspergillus niger; test: Antifungal activity against Aspergillus niger at 30 ug/ml after 72 hrs by agar well diffusion method; details: read-out: DIZ
How it was run: (§2)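 Fungal well diffusion. Inocula were subcultured in nutrient broth for one day, then spread on solidified medium. Compounds were made as a 1 mg/mL DMSO stock and diluted to 30 µg/mL final. Each 6 mm well got 0.1 mL. Controls were bavistin (reference) and DMSO (negative). Plates stood for 3 days at room temperature. Inhibition zone was measured in mm as the mean of three determinations.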

[10] = tested on: Aspergillus flavus; test: Antifungal activity against Aspergillus flavus at 30 ug/ml after 72 hrs by agar well diffusion method; details: read-out: DIZ; how it was run: as §2
[11] = tested on: Fusarium oxysporum; test: Antifungal activity against Fusarium oxysporum at 30 ug/ml after 72 hrs by agar well diffusion method; details: read-out: DIZ; how it was run: as §2
[12] = tested on: Aspergillus niger; test: Antifungal activity against Aspergillus niger after 72 hrs by microdilution method
[13] = tested on: Aspergillus flavus; test: Antifungal activity against Aspergillus flavus after 72 hrs by microdilution method
[14] = tested on: Fusarium oxysporum; test: Antifungal activity against Fusarium oxysporum after 72 hrs by microdilution method

| SMILES | zone of inhibition at 30 µg/mL [1] | zone of inhibition at 30 µg/mL [2] | zone of inhibition at 30 µg/mL [3] | zone of inhibition at 30 µg/mL [4] | MIC [5] | MIC [6] | MIC [7] | MIC [8] | zone of inhibition at 30 µg/mL [9] | zone of inhibition at 30 µg/mL [10] | zone of inhibition at 30 µg/mL [11] | MIC [12] | MIC [13] | MIC [14] |
| --- | --- | --- | --- | --- | --- | --- | --- | --- | --- | --- | --- | --- | --- | --- |
| O=C(CNC(=O)Nc1ccccc1F)N[C@@H](Cc1ccccc1)C(=O)NCC(=O)N[C@@H](Cc1ccccc1)C(=O)N1CCC[C@H]1C(=O)N1CCC(c2noc3cc(F)ccc23)CC1 ({NH(2-F-phenyl)-CO}-GFGFP-X1) | 39 mm | 40 mm | 36 mm | 34 mm | 5 µg/mL (≈ 5.79 µM) | 5 µg/mL (≈ 5.79 µM) | 3.25 µg/mL (≈ 3.77 µM) | 4.25 µg/mL (≈ 4.93 µM) | 40 mm | 35 mm | 39 mm | 3.25 µg/mL (≈ 3.77 µM) | 4.75 µg/mL (≈ 5.5 µM) | 4.25 µg/mL (≈ 4.93 µM) |
| O=C(CNC(=O)Nc1ccccc1F)N[C@@H](Cc1ccccc1)C(=O)NCC(=O)N[C@@H](Cc1ccccc1)C(=O)N1CCC[C@H]1C(=O)N1CCN(c2cccc(Cl)c2Cl)CC1 ({NH(2-F-phenyl)-CO}-GFGFP-{Piperazinyl(4-(2,3-Cl2Ph))}) | 37 mm | 38 mm | 35 mm | 33 mm | 5.5 µg/mL (≈ 6.29 µM) | 5.75 µg/mL (≈ 6.58 µM) | 4 µg/mL (≈ 4.58 µM) | 5 µg/mL (≈ 5.72 µM) | 39 mm | 34 mm | 34 mm | 4 µg/mL (≈ 4.58 µM) | 5.25 µg/mL (≈ 6.01 µM) | 5 µg/mL (≈ 5.72 µM) |
| O=C(CNC(=O)Nc1ccccc1F)NCC(=O)N[C@@H](Cc1ccccc1)C(=O)N1CCC[C@H]1C(=O)N1CCC(c2noc3cc(F)ccc23)CC1 ({NH(2-F-phenyl)-CO}-GGFP-X1) | 31 mm | 29 mm | 27 mm | 25 mm | 12 µg/mL (≈ 16.8 µM) | 9 µg/mL (≈ 12.6 µM) | 9 µg/mL (≈ 12.6 µM) | 11 µg/mL (≈ 15.4 µM) | 34 mm | 29 mm | 31 mm | 9 µg/mL (≈ 12.6 µM) | 13 µg/mL (≈ 18.2 µM) | 14 µg/mL (≈ 19.6 µM) |
| CC[C@H](C)[C@H](NC(=O)CNC(=O)CNC(=O)Nc1ccccc1F)C(=O)N1CCC[C@H]1C(=O)N1CCN(c2cccc(Cl)c2Cl)CC1 ({NH(2-F-phenyl)-CO}-GGIP-{Piperazinyl(4-(2,3-Cl2Ph))}) | 29 mm | 26 mm | 23 mm | 24 mm | 13 µg/mL (≈ 18.8 µM) | 10 µg/mL (≈ 14.4 µM) | 10 µg/mL (≈ 14.4 µM) | 12 µg/mL (≈ 17.3 µM) | 32 mm | 28 mm | 30 mm | 11 µg/mL (≈ 15.9 µM) | 14 µg/mL (≈ 20.2 µM) | 15 µg/mL (≈ 21.7 µM) |
| CC(C)[C@H](NC(=O)CNC(=O)Nc1ccccc1F)C(=O)NCC(=O)N[C@H](C(=O)N1CCC[C@H]1C(=O)N1CCC(c2noc3cc(F)ccc23)CC1)C(C)C ({NH(2-F-phenyl)-CO}-GVGVP-X1) | 34 mm | 35 mm | 33 mm | 30 mm | 7.75 µg/mL (≈ 10.1 µM) | 6.75 µg/mL (≈ 8.8 µM) | 5.25 µg/mL (≈ 6.85 µM) | 6.75 µg/mL (≈ 8.8 µM) | 36 mm | 32 mm | 33 mm | 5 µg/mL (≈ 6.52 µM) | 5.75 µg/mL (≈ 7.5 µM) | 7 µg/mL (≈ 9.13 µM) |
| CC(C)[C@H](NC(=O)CNC(=O)Nc1ccccc1F)C(=O)NCC(=O)N[C@H](C(=O)N1CCC[C@H]1C(=O)N1CCN(c2cccc(Cl)c2Cl)CC1)C(C)C ({NH(2-F-phenyl)-CO}-GVGVP-{Piperazinyl(4-(2,3-Cl2Ph))}) | 33 mm | 34 mm | 32 mm | 29 mm | 8.25 µg/mL (≈ 10.6 µM) | 7.25 µg/mL (≈ 9.32 µM) | 6 µg/mL (≈ 7.71 µM) | 7.25 µg/mL (≈ 9.32 µM) | 35 mm | 31 mm | 32 mm | 5.5 µg/mL (≈ 7.07 µM) | 6.25 µg/mL (≈ 8.04 µM) | 7.5 µg/mL (≈ 9.64 µM) |
| O=C(CNC(=O)Nc1ccc(Cl)cc1)N[C@@H](Cc1ccccc1)C(=O)NCC(=O)N[C@@H](Cc1ccccc1)C(=O)N1CCC[C@H]1C(=O)N1CCC(c2noc3cc(F)ccc23)CC1 ({NH(4-Cl-phenyl)-CO}-GFGFP-X1) | 34 mm | 35 mm | 33 mm | 31 mm | 6.25 µg/mL (≈ 7.11 µM) | 6.5 µg/mL (≈ 7.39 µM) | 4.75 µg/mL (≈ 5.4 µM) | 6 µg/mL (≈ 6.82 µM) | 38 mm | 31 mm | 35 mm | 4.75 µg/mL (≈ 5.4 µM) | 6.25 µg/mL (≈ 7.11 µM) | 6 µg/mL (≈ 6.82 µM) |
| CC[C@H](C)[C@H](NC(=O)CNC(=O)CNC(=S)Nc1ccc(OC)cc1)C(=O)N1CCC[C@H]1C(=O)N1CCC(c2noc3cc(F)ccc23)CC1 ({Thiocarbamoyl(4-MeOPh)}-GGIP-X1) | 24 mm | 20 mm | 14 mm | 16 mm | – | – | – | – | 26 mm | 22 mm | 24 mm | – | – | – |
| CC[C@H](C)[C@H](NC(=O)CNC(=O)CNC(=S)Nc1ccc(OC)cc1)C(=O)N1CCC[C@H]1C(=O)N1CCN(c2cccc(Cl)c2Cl)CC1 ({Thiocarbamoyl(4-MeOPh)}-GGIP-{Piperazinyl(4-(2,3-Cl2Ph))}) | 23 mm | 19 mm | 13 mm | 18 mm | – | – | – | – | 25 mm | 21 mm | 23 mm | – | – | – |
| COc1ccc(NC(=S)NCC(=O)N[C@H](C(=O)NCC(=O)N[C@H](C(=O)N2CCC[C@H]2C(=O)N2CCC(c3noc4cc(F)ccc34)CC2)C(C)C)C(C)C)cc1 ({Thiocarbamoyl(4-MeOPh)}-GVGVP-X1) | 28 mm | 28 mm | 26 mm | 24 mm | – | – | – | – | 31 mm | 26 mm | 26 mm | – | – | – |
| COc1ccc(NC(=S)NCC(=O)N[C@H](C(=O)NCC(=O)N[C@H](C(=O)N2CCC[C@H]2C(=O)N2CCN(c3cccc(Cl)c3Cl)CC2)C(C)C)C(C)C)cc1 ({Thiocarbamoyl(4-MeOPh)}-GVGVP-{Piperazinyl(4-(2,3-Cl2Ph))}) | 27 mm | 26 mm | 22 mm | 22 mm | – | – | – | – | 29 mm | 23 mm | 24 mm | – | – | – |
| O=C(CNC(=S)Nc1ccc(Cl)cc1)NCC(=O)N[C@@H](Cc1ccccc1)C(=O)N1CCC[C@H]1C(=O)N1CCC(c2noc3cc(F)ccc23)CC1 ({Thiocarbamoyl(N-4-ClPh)}-GGFP-X1) | 30 mm | 27 mm | 26 mm | 24 mm | – | – | – | – | 33 mm | 29 mm | 31 mm | – | – | – |
| O=C(CNC(=S)Nc1ccc(Cl)cc1)NCC(=O)N[C@@H](Cc1ccccc1)C(=O)N1CCC[C@H]1C(=O)N1CCN(c2cccc(Cl)c2Cl)CC1 ({Thiocarbamoyl(N-4-ClPh)}-GGFP-{Piperazinyl(4-(2,3-Cl2Ph))}) | 29 mm | 26 mm | 25 mm | 23 mm | – | – | – | – | 32 mm | 28 mm | 30 mm | – | – | – |
| CC[C@H](C)[C@H](NC(=O)CNC(=O)CNC(=S)Nc1ccc(Cl)cc1)C(=O)N1CCC[C@H]1C(=O)N1CCC(c2noc3cc(F)ccc23)CC1 ({Thiocarbamoyl(N-4-ClPh)}-GGIP-X1) | 28 mm | 25 mm | 21 mm | 21 mm | – | – | – | – | 29 mm | 27 mm | 29 mm | – | – | – |
| CC[C@H](C)[C@H](NC(=O)CNC(=O)CNC(=S)Nc1ccc(Cl)cc1)C(=O)N1CCC[C@H]1C(=O)N1CCN(c2cccc(Cl)c2Cl)CC1 ({Thiocarbamoyl(N-4-ClPh)}-GGIP-{Piperazinyl(4-(2,3-Cl2Ph))}) | 27 mm | 24 mm | 20 mm | 22 mm | – | – | – | – | 28 mm | 26 mm | 28 mm | – | – | – |
| CC1(C)S[C@@H]2[C@H](NC(=O)[C@H](N)c3ccc(O)cc3)C(=O)N2[C@H]1C(=O)O [AMOXICILLIN] | 12 mm | 9 mm | 8 mm | 8 mm | 24 µg/mL (≈ 65.7 µM) | 19 µg/mL (≈ 52 µM) | 20 µg/mL (≈ 54.7 µM) | 23 µg/mL (≈ 62.9 µM) | – | – | – | – | – | – |
| COC(=O)Nc1nc2ccccc2[nH]1 [CARBENDAZIM] | – | – | – | – | – | – | – | – | 12 mm | 9 mm | 10 mm | 22 µg/mL (≈ 115 µM) | 26 µg/mL (≈ 136 µM) | 25 µg/mL (≈ 131 µM) |
